Reference: ChEMBL document CHEMBL1255285, “Spontaneous deletion of the methicillin resistance determinant, mecA, partially compensates for the fitness cost associated with high-level vancomycin resistance in Staphylococcus aureus” (2008)
≈ marks a conversion by molar mass, not a printed value.

Key:
Assay type in all cases: functional
Staphylococcus aureus [1] = test: Antimicrobial activity against oxacillin sensitive and vancomycin resistant Staphylococcus aureus isolate VP32 by broth microdilution method
Method in brief: (§1)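 Broth microdilution MIC in cation-adjusted Mueller-Hinton broth per CLSI (formerly NCCLS) guidelines. Strains were routinely grown in brain heart infusion broth or agar at 37°C with shaking at 220 rpm. Vancomycin-passaged derivatives were raised by serial broth passage through 0.5 to 32 µg/ml vancomycin, then maintained on BHI agar with 32 µg/ml vancomycin.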

Staphylococcus aureus [2] = test: Antimicrobial activity against homotypic oxacillin resistant and vancomycin intermediate resistant Staphylococcus aureus isolate 5827 by broth microdilution method; method in brief: as §1
Staphylococcus aureus [3] = test: Antimicrobial activity against homotypic oxacillin resistant Staphylococcus aureus isolate 450MHomo by broth microdilution method; method in brief: as §1
Staphylococcus aureus [4] = test: Antimicrobial activity against oxacillin sensitive and vancomycin resistant Staphylococcus aureus isolate 3130VR by broth microdilution method; method in brief: as §1
Staphylococcus aureus [5] = test: Antimicrobial activity against homotypic oxacillin resistant and vancomycin resistant Staphylococcus aureus isolate 3130V32 by broth microdilution method; method in brief: as §1
Staphylococcus aureus [6] = test: Antimicrobial activity against heterotypic oxacillin resistant and vancomycin intermediate resistant Staphylococcus aureus isolate 5836 by broth microdilution method; method in brief: as §1
Staphylococcus aureus [7] = test: Antimicrobial activity against oxacillin sensitive and tetracycline and vancomycin resistant Staphylococcus aureus isolate 3130V32deltamecA with mecA::tetM genotype by broth microdilution method; method in brief: as §1
Staphylococcus aureus [8] = test: Antimicrobial activity against oxacillin sensitive and tetracycline resistant Staphylococcus aureus isolate 450MHomodeltamecA with mecA::tetM genotype by broth microdilution method; method in brief: as §1
Staphylococcus aureus [9] = test: Antimicrobial activity against oxacillin sensitive Staphylococcus aureus isolate 450MHomoex with SCCmec excised genotype by broth microdilution method; method in brief: as §1
Staphylococcus aureus [10] = test: Antimicrobial activity against homotypic oxacillin resistant and vancomycin resistant Staphylococcus aureus isolate 5836V32 by broth microdilution method; method in brief: as §1
Staphylococcus aureus [11] = test: Antimicrobial activity against oxacillin sensitive and vancomycin resistant Staphylococcus aureus isolate 5836VR by broth microdilution method
Method in brief: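 MIC by broth microdilution in cation-adjusted Mueller-Hinton broth, following CLSI (formerly NCCLS) guidelines. The isolate came from an MRSA parent passaged in broth through stepwise vancomycin (0.5 to 32 µg/ml). It was then kept on BHI agar with 32 µg/ml vancomycin and selected as unable to grow on 6 µg/ml oxacillin. Routine growth was in BHI at 37°C.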

Staphylococcus aureus [12] = test: Antimicrobial activity against homotypic oxacillin resistant and vancomycin sensitive Staphylococcus aureus isolate 3130 by broth microdilution method; method in brief: as §1
Staphylococcus aureus [13] = test: Antimicrobial activity against homotypic oxacillin resistant and vancomycin resistant Staphylococcus aureus isolate 5827V32 by broth microdilution method; method in brief: as §1

Cc1onc(-c2ccccc2)c1C(=O)N[C@@H]1C(=O)N2[C@@H]1SC(C)(C)[C@@H]2C(=O)O [OXACILLIN]
MIC (Staphylococcus aureus [1]): 0.5 µg/mL (≈ 1.25 µM)
MIC (Staphylococcus aureus [2]): > 8 µg/mL
MIC (Staphylococcus aureus [3]): > 8 µg/mL
MIC (Staphylococcus aureus [4]): 0.5 µg/mL (≈ 1.25 µM)
MIC (Staphylococcus aureus [5]): > 8 µg/mL
MIC (Staphylococcus aureus [6]): > 8 µg/mL
MIC (Staphylococcus aureus [7]): 0.5 µg/mL (≈ 1.25 µM)
MIC (Staphylococcus aureus [8]): 0.5 µg/mL (≈ 1.25 µM)
MIC (Staphylococcus aureus [9]): 0.5 µg/mL (≈ 1.25 µM)
MIC (Staphylococcus aureus [10]): > 8 µg/mL
MIC (Staphylococcus aureus [11]): 0.25 µg/mL (≈ 0.623 µM)
MIC (Staphylococcus aureus [12]): > 8 µg/mL
MIC (Staphylococcus aureus [13]): > 8 µg/mL

CN[C@H](CC(C)C)C(=O)N[C@H]1C(=O)N[C@@H](CC(N)=O)C(=O)N[C@H]2C(=O)N[C@H]3C(=O)N[C@H](C(=O)N[C@H](C(=O)O)c4cc(O)cc(O)c4-c4cc3ccc4O)[C@H](O)c3ccc(c(Cl)c3)Oc3cc2cc(c3O[C@@H]2O[C@H](CO)[C@@H](O)[C@H](O)[C@H]2O[C@H]2C[C@](C)(N)[C@H](O)[C@H](C)O2)Oc2ccc(cc2Cl)[C@H]1O [VANCOMYCIN]
MIC (Staphylococcus aureus [1]): 32 µg/mL (≈ 22.1 µM)
MIC (Staphylococcus aureus [4]): 32 µg/mL (≈ 22.1 µM)
MIC (Staphylococcus aureus [5]): 32 µg/mL (≈ 22.1 µM)
MIC (Staphylococcus aureus [6]): 8 µg/mL (≈ 5.52 µM)
MIC (Staphylococcus aureus [7]): 32 µg/mL (≈ 22.1 µM)
MIC (Staphylococcus aureus [10]): 32 µg/mL (≈ 22.1 µM)
MIC (Staphylococcus aureus [11]): 32 µg/mL (≈ 22.1 µM)
MIC (Staphylococcus aureus [13]): 32 µg/mL (≈ 22.1 µM)
